UBC13 polyUb = inhibitors of human UBC13 polyubiquitin chain formation; P61088; TR-FRET; inhibition, % at 20 µM; 330,000 compounds, 0.47% hits; AID 485273; in the data active = inhibition above about 45%, passing the limit was not always enough
CHOP UPR activ = activators of apoptotic arm of unfolded protein response (CHOP) | AID 449763 | 330,000 compounds, 0.34% hits | activation, % at 10 µM | CHO-CHOP luciferase reporter, UPR activation, luminescence; percent of tunicamycin response over DMSO baseline;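 active = at 10 µM dose, activation of 40% or more, normalized to positive control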;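 also: 100% = tunicamycin at 10 µg/mL and 0% = DMSO alone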
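Test system: CHO CHOP reporter cells. Input: 500 CHO-CHOP cells per well. Medium: F12 with 10% FBS. Technique: luciferase luminescence. Measure: percent activation relative to tunicamycin control. Dosing: 10 µM compound, 0.5% DMSO. Timing: 16-18 h cell attachment, then 6 h compound exposure, 37 °C.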
Mdm2 MdmX PPI = disrupts the human Mdm2-MdmX interaction; O15151+Q00987; SaOS-2 split-luciferase Mdm2/MdmX complementation, luminescence; inhibition, % at 8 µM; 330,000 compounds, 3% hits;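 active = inhibition of at least 50% at 8 µM in the primary screen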
Target sequence (O15151 whole entry, looked up): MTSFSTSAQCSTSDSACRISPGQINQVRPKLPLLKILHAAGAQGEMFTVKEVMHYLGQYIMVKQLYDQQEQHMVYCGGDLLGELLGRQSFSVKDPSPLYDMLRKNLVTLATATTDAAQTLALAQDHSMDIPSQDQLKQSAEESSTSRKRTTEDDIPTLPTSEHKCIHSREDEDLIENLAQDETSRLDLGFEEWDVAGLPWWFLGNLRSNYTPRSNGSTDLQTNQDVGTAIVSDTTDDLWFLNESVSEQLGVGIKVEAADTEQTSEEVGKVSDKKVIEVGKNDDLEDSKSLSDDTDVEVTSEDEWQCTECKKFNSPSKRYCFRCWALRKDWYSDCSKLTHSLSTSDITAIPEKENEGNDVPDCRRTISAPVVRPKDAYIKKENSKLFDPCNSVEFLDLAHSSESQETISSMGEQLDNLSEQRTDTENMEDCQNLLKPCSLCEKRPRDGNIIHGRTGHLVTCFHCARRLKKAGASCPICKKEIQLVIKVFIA
Target sequence (Q00987 whole entry, looked up): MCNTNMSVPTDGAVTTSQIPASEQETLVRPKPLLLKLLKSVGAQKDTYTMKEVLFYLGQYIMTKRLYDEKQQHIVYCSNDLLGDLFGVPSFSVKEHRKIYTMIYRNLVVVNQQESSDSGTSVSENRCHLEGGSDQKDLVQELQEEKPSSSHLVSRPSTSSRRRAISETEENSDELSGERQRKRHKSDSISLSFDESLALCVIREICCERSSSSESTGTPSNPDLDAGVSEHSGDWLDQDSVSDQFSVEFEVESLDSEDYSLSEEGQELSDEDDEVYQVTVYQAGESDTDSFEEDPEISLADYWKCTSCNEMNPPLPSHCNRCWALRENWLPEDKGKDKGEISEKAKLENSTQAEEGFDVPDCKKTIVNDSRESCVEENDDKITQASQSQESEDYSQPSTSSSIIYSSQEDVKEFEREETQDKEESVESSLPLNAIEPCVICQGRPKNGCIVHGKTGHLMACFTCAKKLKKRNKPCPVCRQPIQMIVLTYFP
Apaf1 inhib = blocks human Apaf-1 apoptosome activity | O14727 | reconstituted apoptosome caspase-3 activity, DEVD-Rh110 fluorescence | inhibition, % at 20 µM | 330,000 compounds, 0.71% hits | AID 489030; active = inhibition of at least 40% at 20 µM;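 also: plate controls were DMSO wells for no effect and DEVD-CHO caspase inhibitor wells for full effect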
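Assay system: Apoptosome proteins | Medium: pH 7.5 Hepes buffer with CHAPS, BSA, DTT | Also added: Cytochrome c and DEVD-Rh110 substrate | Times: 30 min plus 50 min, RT | Detection: Rhodamine 110 fluorescence at Ex 480/Em 540 nm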
UPR XBP1 act = adaptive UPR (XBP1) activation. 330,000 compounds, 0.33% hits. activation, % at 20 µM. CHO-XBP1 luciferase reporter, IRE1-XBP1 UPR activation, luminescence; percent of tunicamycin response, DMSO as zero;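 active = versus positive control, 20 µM dose yields 30% or more activation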;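 also: 100% = tunicamycin at 10 µg/mL and 0% = DMSO only wells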
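Material – CHO cell line with stable XBP1 luciferase reporter · Buffer or medium – F12 plus 10% FBS · Compound – single point, 20 µM final compound, 1% DMSO · Schedule – 16-18 h cell attachment at 37 °C, then 6 h compound exposure · Signal – Steady-Glo luminescence read · Benchmarks – high control tunicamycin 10 µg/mL final, low control DMSO vehicle only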
Mdm2 MdmX conf = human Mdm2/MdmX binding inhibition, confirmed | shares compounds with Mdm2 MdmX PPI | luminescent assay | inhibition, % at 8 µM | 10,000 compounds, 55% hits | AID 489028; in the data active = inhibition above about 40%
Full FLuc ctr = counter-screen for Mdm2/MdmX inhibitors: full-length luciferase. shares compounds with Mdm2 MdmX PPI. SaOS-2 full-length luciferase counterscreen, luminescence. inhibition, % at 8 µM. 6,200 compounds, 77% hits;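 active = mean inhibition at 8 µM reaching about 37%, which flags the compound as non-specific, limit read from the data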;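 also: p53-null SaOS-2 cells with luciferase driven by a doxycycline-inducible promoter; compound on cells about two nights before reading with doxycycline added after day one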
The depositor's hits bear a star; . = no result shown. An excerpt weighted towards active compounds, which were near 4.1% of everything screened.

SMILES	UBC13 polyUb	CHOP UPR activ	Mdm2 MdmX PPI	Apaf1 inhib	UPR XBP1 act	Mdm2 MdmX conf	others
Cc1csc2nc(O)c(C(=O)NCCCc3ccccc3)c(=O)n12	-3	1	61*	19	0	70*	Full FLuc ctr=21
CC[C@@]1(O)C(=O)OCc2c1cc1n(c2=O)Cc2cc3c(CN(C)C)c(O)ccc3nc2-1	-15	-3	88*	1	-9	88*	Full FLuc ctr=52*
COc1ccc(-c2cc(=O)n(-c3nc4ccccc4[nH]3)[nH]2)cc1	-15	21	93*	31	11	13
COc1ccc2cc3c(N)nn(C(=O)c4cccc(F)c4)c3nc2c1	3	0	71*	-18	3	81*	Full FLuc ctr=43*
COc1ccc(-c2csc(Nc3cccnc3)n2)cc1OC	9	4	9	10	8	.
COc1ccccc1/C=C/C(=O)c1cc(Br)ccc1OC(=O)c1ccco1	0	26	55*	33	30	14
CC(C)Sc1nc2c(cnn2-c2ccccc2)c(=O)[nH]1	-8	-1	-3	10	5	.
Cc1ccccc1CN(C)CC(=O)NC(C)CCc1ccccc1 (stereo unspecified)	-9	0	16	14	0	.
Cc1cc(/C=N\O)c(C)n1-c1ccncc1	3	-1	7	5	-5	.
CNCCCC1c2ccccc2C=Cc2ccccc21	18	1	39	0	-10	.
CC(C)CC[n+]1ccccc1/C=C/c1ccc(N(C)C)cc1	-329	7	80*	7	3	74*	Full FLuc ctr=27
COc1ccc(S(=O)(=O)n2nc(-c3ccc(Cl)cc3)cc2N)cc1	-7	-1	51*	4	-3	52*	Full FLuc ctr=59*
Cc1ccc(O)c(NC(=O)c2cc([N+](=O)[O-])ccc2Cl)c1	-1	-1	26	8	-3	.
CCn1c2ccccc2c2cc(NS(=O)(=O)c3ccccc3C)ccc21	-3	1	63*	18	-2	47*	Full FLuc ctr=67*
Cc1cc(C)c(C#N)c(Nc2cccc(C)c2C)n1	5	2	8	-1	-6	.
COc1ccccc1OC(=O)CCN1c2ccccc2Sc2ccccc21	0	0	0	11	-2	.
Cc1ccc(O)c(N=Nc2nccs2)c1	-104	1	75*	14	1	64*	Full FLuc ctr=23
CCN(CC(=O)NCc1cccs1)C(=O)/C=C/c1cccc(Cl)c1Cl	1	0	19	5	-4	.
CC(C)(CN1CCNCC1)NS(=O)(=O)c1ccc(Cl)cc1	19	0	61*	40	1	25
CCOC(=O)c1[nH]c2ccc(OC)cc2c1NC(=S)N1CCN(c2ccccc2OC)CC1	-6	-1	52*	7	-5	46*	Full FLuc ctr=69*
c1ccn2cc(-c3ccc4c(c3)OCCO4)nc2c1	10	-7	50*	-5	-14	28
CN1CC(=O)N2C(c3ccc(Cl)cc3)c3[nH]c4ccccc4c3C[C@H]2C1=O (stereo partly specified)	4	-2	52*	4	2	14
Cc1ccc(Cl)cc1N1CCN(C(=O)Cc2csc(Nc3nc(=S)[nH]c4ccccc34)n2)CC1	-9	6	55*	-5	14	9
COC(=O)c1cc(-c2ccc(Br)cc2)on1	10	4	13	-4	-1	.
Cc1nn(-c2ccc(F)cc2)c(Cl)c1/C=C/C(=O)OCC(=O)Nc1ccc(F)cc1F	-14	2	17	8	-3	.
SMILES	UBC13 polyUb	CHOP UPR activ	Mdm2 MdmX PPI	Apaf1 inhib	UPR XBP1 act	Mdm2 MdmX conf	others
CC(=O)Nc1nc(C)c(-c2csc(Nc3cccc(C(C)=O)c3)n2)s1	18	1	82*	17	2	46*	Full FLuc ctr=41*
COc1cccc(/C=C2\SC(=S)N(CCC(=O)N3CCCCC3)C2=O)c1	-2	4	86*	24	-6	53*	Full FLuc ctr=71*
Cc1ccc(C2=NN(C(=O)CSc3nccn3C)C(c3ccco3)C2)cc1 (stereo unspecified)	-1	0	65*	10	-8	57*	Full FLuc ctr=68*
COc1cccc(/C=N/NC(=O)c2cc(-c3cccn3C)n[nH]2)c1O	7	2	53*	4	-3	64*	Full FLuc ctr=32
COC(=O)c1ccsc1NC(=O)c1ccccc1	20	1	21	6	8	.
COc1ccc([N+](=O)[O-])cc1N(CC(=O)N1CCN(Cc2ccccc2)CC1)S(C)(=O)=O	-13	3	-22	-1	-4	.
COc1ccc([N+](=O)[O-])cc1NCc1ccccc1C	-5	2	17	10	1	.
CC1(CCC(=O)N2CCCC(Nc3ccc(F)cc3)C2)CC1 (stereo unspecified)	-4	0	-11	-4	-3	.
C/C(=N\Nc1cc(-c2ccccc2)nc(-c2ccc(Br)cc2)n1)c1cccc(N)c1	-18	3	29	-9	8	.
O=C(NCc1ccccc1Cl)C1=CC=CN2CCS(=O)(=O)N=C12	12	-1	11	-7	-3	.
O=C(COC(=O)c1cncc(Br)c1)NC1CCCCCC1	-6	-1	10	1	-3	.
COc1ccc(-n2cc(-c3ccccc3)c3c(NCCCN4CCOCC4)ncnc32)cc1	5	0	24	-7	0	.
Cc1ccc(S(=O)(=O)N2CCOCC2)cc1C(=O)NCCN1C(=O)S/C(=C\c2ccccc2Cl)C1=O	5	2	16	13	-2	.
CCOc1ccc2c(c1)C(C)=CC(C)(C)N2S(=O)(=O)c1ccc(F)cc1	7	0	51*	13	7	53*	Full FLuc ctr=49*
CCc1ccc2c(c1)C1(SC(NC(C)=O)=NN1C(C)=O)C(=O)N2CC (stereo unspecified)	-10	1	2	8	1	.
O=C(Nc1ccc2c(c1)OCO2)C(=O)c1c[nH]c2ccccc12	-3	3	-115	-15	1	.
O=C(Nc1ccc(OC(F)F)cc1)c1ccccn1	-8	0	-7	-6	-2	.

Bioassay records deposited in PubChem BioAssay by Sanford-Burnham Center for Chemical Genomics.
